Substitutions are numbered along the chain they refer to.
Tests used:
PfCRT 7G8+F145I = molecular target: T1, PfCRT 7G8+F145I (Plasmodium falciparum, UniProt W7FI62, F145I); assay: Equilibrium dialysis binding, PfCRT variant in nanodiscs; conditions: for Bmax, binding at pH 5.5 / Bmax, binding at pH 7.5: equilibrium dialysis
T1 sequence (W7FI62 1-424 F145I): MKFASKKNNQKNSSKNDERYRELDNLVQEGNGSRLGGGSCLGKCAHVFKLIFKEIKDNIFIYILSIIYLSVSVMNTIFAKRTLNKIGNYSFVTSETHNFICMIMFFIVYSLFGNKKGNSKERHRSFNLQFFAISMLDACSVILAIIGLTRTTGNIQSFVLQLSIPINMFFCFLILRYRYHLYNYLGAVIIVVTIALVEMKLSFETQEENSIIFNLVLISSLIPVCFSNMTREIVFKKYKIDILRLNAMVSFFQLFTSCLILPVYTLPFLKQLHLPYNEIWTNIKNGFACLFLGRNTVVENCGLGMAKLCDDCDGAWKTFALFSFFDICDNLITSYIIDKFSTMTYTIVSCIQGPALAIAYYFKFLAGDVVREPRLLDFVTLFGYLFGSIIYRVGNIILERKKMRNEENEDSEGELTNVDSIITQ

PfCRT WT (3D7) = molecular target: T2, PfCRT WT (3D7) (Plasmodium falciparum, UniProt Q9N623); assay: Equilibrium dialysis binding, PfCRT variant in nanodiscs; conditions: for Bmax, binding at pH 5.5 / Bmax, binding at pH 7.5: equilibrium dialysis
T2 sequence (Q9N623 1-424): T1 sequence (W7FI62 1-424 F145I) with S72C, T76K, I145F, S220A, D326N, L356I
Method in brief: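 Saturation binding of [3H]-CQ (1 Ci/mmol) or [3H]-PPQ (2.5 Ci/mmol) by equilibrium dialysis (12,000–14,000 MWCO) with 4.2 pmol PfCRT in POPG/MSP1D1 nanodiscs (BacMam, HEK293S GnTi- cells). Kd came from global non-linear regression, N=3.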

PfCRT Dd2 = molecular target: T3, PfCRT Dd2 (Plasmodium falciparum, UniProt Q9N623, A220S/I356T/K76T/M74I/N326S/N75E/Q271E/R371I); assay: Transport; assay type: biochemical; conditions: for transport activity (in words): proteoliposomes
T3 sequence (Q9N623 1-424 M74I/N75E/K76T/A220S/Q271E/N326S/I356T/R371I): T1 sequence (W7FI62 1-424 F145I) with S72C, M74I, N75E, I145F, Q271E, D326S, L356T, R371I

[1] = system: P. falciparum 7G8^7G8 parasite line; assay: [3H]-drug accumulation assay in cultured parasites; assay type: cell-based, Plasmodium falciparum; conditions: 60 min, trophozoites
Method in brief: (§1)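 Sorbitol-synchronized early trophozoites (24–26 h) were magnet-purified and resuspended in bicarbonate-free RPMI 1640 (25 mM HEPES, 10 mM glucose, 0.2 mM hypoxanthine, pH 7.4), counted by hemocytometer. They were mixed with an equal volume of radiolabelled drug (10 nM [3H]-CQ before mixing) for 1 h at 37°C, spun through dibutyl phthalate, then scintillation counted. CAR was internal/external drug, corrected for uninfected erythrocytes, per 10^6 cells at 75 fl; 4–6 assays in duplicate.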

[2] = system: P. falciparum 7G8^7G8+C350R parasite line; assay: [3H]-drug accumulation assay in cultured parasites; assay type: cell-based, Plasmodium falciparum; conditions: 60 min, trophozoites
Method in brief: as §1

[3] = system: P. falciparum Dd2^Dd2 parasite line; assay: [3H]-drug accumulation assay in cultured parasites; assay type: cell-based, Plasmodium falciparum; conditions: 60 min, trophozoites
Method in brief: as §1

[4] = system: P. falciparum WT (3D7) parasite line; assay: [3H]-drug accumulation assay in cultured parasites; assay type: cell-based, Plasmodium falciparum; conditions: 60 min, trophozoites
Method in brief: as §1

[5] = system: P. falciparum 7G8^7G8 parasite line; assay: Parasite drug susceptibility assay; assay type: cell-based, Plasmodium falciparum; conditions: Plasmodium falciparum, 7G8, 72 h
Method in brief: (§2)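 Asynchronous asexual blood-stage parasites were seeded at 0.3% parasitemia and 1% hematocrit into 2-fold, 10-point test compound dilutions. Incubation was 72 h at 37°C under 5% O2/5% CO2/90% N2. Final parasitemia was read by flow cytometry. IC50 came from nonlinear regression, 4 independent assays in duplicate, with two-tailed Mann-Whitney U tests.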

[6] = system: P. falciparum 7G8^7G8+F145I parasite line; assay: Parasite drug susceptibility assay; assay type: cell-based, Plasmodium falciparum; conditions: for IC50: Plasmodium falciparum, 7G8, 72 h
Method in brief: as §2

[7] = system: P. falciparum 7G8^7G8+C350R parasite line; assay: Parasite drug susceptibility assay; assay type: cell-based, Plasmodium falciparum; conditions: Plasmodium falciparum, 7G8, 72 h
Method in brief: as §2

[8] = binding at pH 5.5, equilibrium dialysis, pH 5.5
[9] = binding at pH 7.5, equilibrium dialysis, pH 7.5

Structure (SMILES)	Kd (PfCRT 7G8+F145I; [8])	Kd (PfCRT 7G8+F145I; [9])	Bmax, binding at pH 5.5 (PfCRT 7G8+F145I; pH 5.5)	Bmax, binding at pH 7.5 (PfCRT 7G8+F145I; pH 7.5)	Kd (PfCRT WT (3D7))	Bmax, binding at pH 5.5 (PfCRT WT (3D7))	Bmax, binding at pH 7.5 (PfCRT WT (3D7))	transport activity (in words) (PfCRT Dd2)	IC50 [5]	IC50 [6]	IC50 [7]	further results
Clc1ccc2c(N3CCN(CCCN4CCN(c5ccnc6cc(Cl)ccc56)CC4)CC3)ccnc2c1 [PPQ, piperaquine]	0.22 ± 0.03 µM	0.26 ± 0.03 µM	0.38 ± 0.01 mol CQ/mol PfCRT	0.42 ± 0.01 mol CQ/mol PfCRT	0.26 ± 0.04 µM	0.38 ± 0.02 mol CQ/mol PfCRT	0.40 ± 0.02 mol CQ/mol PfCRT	Minimal	0.0214 ± 0.001 µM	0.0287 ± 0.001 µM	0.0295 ± 0.0016 µM	fold increase in Kd compared with 7G8 parental isoform (PfCRT 7G8+F145I; pH 5.5): ~ 2 fold; [3H]-PPQ CAR (cellular accumulation ratio) ([1]; 20 nM [3H]-PPQ): 1943.9 ± 82.2; [3H]-PPQ CAR (cellular accumulation ratio) ([2]; 20 nM [3H]-PPQ): 1207.4 ± 119.8; [3H]-PPQ CAR (cellular accumulation ratio) ([3]; 20 nM [3H]-PPQ): 1861.3 ± 91.8; [3H]-PPQ CAR (cellular accumulation ratio) ([4]; 20 nM [3H]-PPQ): 2123.8 ± 72.2; fold increase in IC90 compared to the isogenic 7G8 control line ([6]; 72 h growth inhibition): 188 fold
CCN(CC)CCCC(C)Nc1ccnc2cc(Cl)ccc12 (stereo not shown) [CQ, chloroquine]	0.24 ± 0.06 µM	0.29 ± 0.05 µM	0.39 ± 0.03 mol CQ/mol PfCRT	0.43 ± 0.02 mol CQ/mol PfCRT	0.28 ± 0.04 µM	0.40 ± 0.02 mol CQ/mol PfCRT	0.42 ± 0.02 mol CQ/mol PfCRT	robust transport activity	0.083 ± 0.0075 µM	0.0073 ± 0.0004 µM	0.0069 ± 0.0003 µM	1-min uptake, transport in proteoliposomes (PfCRT Dd2; 100 nM [3H]-drug, 1 min, inwardly-directed pH gradient): 3.33 ± 0.22 nmol/mg; Vmax, transport in proteoliposomes (PfCRT Dd2; initial rates over 3 s, Michaelis-Menten fit): 91.37 ± 2.79 nmol/mg/min; [3H]-CQ CAR (cellular accumulation ratio) ([1]; 5 nM [3H]-CQ): 14.5 ± 3.7; [3H]-CQ CAR (cellular accumulation ratio) ([2]; 5 nM [3H]-CQ): 406.4 ± 22.4; [3H]-CQ CAR (cellular accumulation ratio) ([3]; 5 nM [3H]-CQ): 26.3 ± 2.9; [3H]-CQ CAR (cellular accumulation ratio) ([4]; 5 nM [3H]-CQ): 876.7 ± 38.7
